In ChEMBL document CHEMBL1649538 (2009):
In brackets after ≈: the same amount, converted by molar mass.

Assays:
Type in all cases: functional
[1] = tested on: Staphylococcus aureus; experiment: Antibacterial activity against methicillin-resistant Staphylococcus aureus by broth microdilution method
[2] = tested on: Staphylococcus epidermidis; experiment: Antibacterial activity against slime-negative Staphylococcus epidermidis M7 after 24 hrs by CLSI method; details: M7, 24 h
[3] = tested on: Staphylococcus epidermidis; experiment: Antibacterial activity against slime-negative Staphylococcus epidermidis M7 assessed as inhibition of biofilm formation after 24 hrs by CLSI method
How it was run: (§1)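 Modified Calgary pin-lid device. Inoculum of 7 log10 CFU/ml was prepared by direct colony suspension from 24-h TSA growth. Biofilm grew on pins for 24 h at 35°C on a rocking table in TSB with 1% glucose and 2% NaCl. Pins were rinsed three times in PBS and exposed 24 h at 35°C to serial antibiotic dilutions. MBIC is the last well without visible growth. Quadruplicate.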

[4] = tested on: Staphylococcus epidermidis; experiment: Antibacterial activity against slime-negative Staphylococcus epidermidis M7 assessed as induction of biofilm eradication after 24 hrs by CLSI method
How it was run: (§2)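 Pin-lid biofilms were grown 24 h at 35°C in TSB with 1% glucose and 2% NaCl (7 log10 CFU/ml start), rinsed in PBS, and exposed 24 h at 35°C to serial antibiotic dilutions. Pin bacteria were dispersed by sonication and vortexing. Counts were plated in duplicate on TSA (detection limit 2.4 CFU/ml) or read as turbidity at 570 nm. Quadruplicate.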

[5] = tested on: Staphylococcus epidermidis; experiment: Antibacterial activity against Staphylococcus epidermidis RP62A after 24 hrs by CLSI method
[6] = tested on: Staphylococcus epidermidis; experiment: Antibacterial activity against Staphylococcus epidermidis RP62A assessed as inhibition of biofilm formation after 24 hrs by CLSI method; how it was run: as §1
[7] = tested on: Staphylococcus epidermidis; experiment: Antibacterial activity against Staphylococcus epidermidis RP62A assessed as induction of biofilm eradication after 24 hrs by CLSI method; how it was run: as §2
[8] = tested on: Staphylococcus aureus; experiment: Antibacterial activity against Staphylococcus aureus ATCC 35556 after 24 hrs by CLSI method; details: ATCC 35556, 24 h
How it was run: (§3)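 Conventional MIC determined in duplicate following CLSI dilution guidelines, with cultures incubated at 35°C.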

[9] = tested on: Staphylococcus aureus; experiment: Antibacterial activity against Staphylococcus aureus ATCC 35556 assessed as inhibition of biofilm formation after 24 hrs by CLSI method; how it was run: as §1
[10] = tested on: Staphylococcus aureus; experiment: Antibacterial activity against Staphylococcus aureus ATCC 35556 assessed as induction of biofilm eradication after 24 hrs by CLSI method; how it was run: as §2
[11] = tested on: Enterococcus faecalis; experiment: Antibacterial activity against Enterococcus faecalis ATCC 29212 after 24 hrs by CLSI method; details: ATCC 29212, 24 h; how it was run: as §3
[12] = tested on: Enterococcus faecalis; experiment: Antibacterial activity against Enterococcus faecalis ATCC 29212 assessed as inhibition of biofilm formation after 24 hrs by CLSI method; how it was run: as §1
[13] = tested on: Enterococcus faecalis; experiment: Antibacterial activity against Enterococcus faecalis ATCC 29212 assessed as induction of biofilm eradication after 24 hrs by CLSI method; how it was run: as §2
[14] = tested on: Staphylococcus aureus; experiment: Antibacterial activity against methicillin-susceptible Staphylococcus aureus L2 after 24 hrs by CLSI method; details: L2, 24 h; how it was run: as §3
[15] = tested on: Staphylococcus aureus; experiment: Antibacterial activity against methicillin-susceptible Staphylococcus aureus L2 assessed as inhibition of biofilm formation after 24 hrs by CLSI method; how it was run: as §1
[16] = tested on: Staphylococcus aureus; experiment: Antibacterial activity against methicillin-susceptible Staphylococcus aureus L2 assessed as induction of biofilm eradication after 24 hrs by CLSI method; how it was run: as §2
[17] = tested on: Staphylococcus aureus; experiment: Antibacterial activity against methicillin-resistant Staphylococcus aureus L32 after 24 hrs by CLSI method; details: L32, 24 h; how it was run: as §3
[18] = tested on: Staphylococcus aureus; experiment: Antibacterial activity against methicillin-resistant Staphylococcus aureus L32 assessed as induction of biofilm eradication after 24 hrs by CLSI method; how it was run: as §2
[19] = tested on: Staphylococcus aureus; experiment: Antibacterial activity against methicillin-resistant Staphylococcus aureus L83 after 24 hrs by CLSI method; details: L83, 24 h; how it was run: as §3
[20] = tested on: Staphylococcus aureus; experiment: Antibacterial activity against methicillin-resistant Staphylococcus aureus L32 assessed as inhibition of biofilm formation after 24 hrs by CLSI method; how it was run: as §1
[21] = tested on: Staphylococcus aureus; experiment: Antibacterial activity against methicillin-resistant Staphylococcus aureus L83 assessed as inhibition of biofilm formation after 24 hrs by CLSI method; how it was run: as §1
[22] = tested on: Staphylococcus aureus; experiment: Antibacterial activity against methicillin-resistant Staphylococcus aureus L83 assessed as induction of biofilm eradication after 24 hrs by CLSI method; how it was run: as §2

SMILES | MBIC [3] | MBEC [4] | MBC [5] | MBIC [6] | MBEC [7] | MBC [8] | MBIC [9] | MBEC [10] | MBC [11] | MIC [11] | MBIC [12] | MBEC [13] | MBC [14] | MBIC [15] | MBEC [16] | MBC [17] | MBEC [18] | MBC [19] | also measured
CCCCCCCCCCNCCN[C@@]1(C)C[C@H](O[C@H]2[C@H](Oc3c4cc5cc3Oc3ccc(cc3Cl)[C@@H](O)[C@@H](NC(=O)[C@@H](CC(C)C)NC)C(=O)N[C@@H](CC(N)=O)C(=O)N[C@H]5C(=O)N[C@H]3C(=O)N[C@H](C(=O)N[C@H](C(=O)O)c5cc(O)c(CNCP(=O)(O)O)c(O)c5-c5cc3ccc5O)[C@H](O)c3ccc(c(Cl)c3)O4)O[C@H](CO)[C@@H](O)[C@@H]2O)O[C@@H](C)[C@H]1O [TELAVANCIN] | 0.5 µg/mL | 0.5 µg/mL | 0.125 µg/mL (≈ 0.0712 µM) | 0.5 µg/mL | 1 µg/mL | 0.25 µg/mL (≈ 0.142 µM) | 0.25 µg/mL | 0.125 µg/mL | 1 µg/mL (≈ 0.57 µM) | 0.25 µg/mL (≈ 0.142 µM) | 1 µg/mL | 1 µg/mL | 0.125 µg/mL (≈ 0.0712 µM) | 1 µg/mL | 1 µg/mL | 0.125 µg/mL (≈ 0.0712 µM) | 2 µg/mL | 0.125 µg/mL (≈ 0.0712 µM) | MIC [1]: 0.06 µg/mL (≈ 0.0342 µM); MBC [2]: 0.125 µg/mL (≈ 0.0712 µM); MIC [2]: 0.125 µg/mL (≈ 0.0712 µM); MIC [5]: 0.125 µg/mL (≈ 0.0712 µM); MIC [8]: 0.06 µg/mL (≈ 0.0342 µM); MIC [14]: 0.06 µg/mL (≈ 0.0342 µM); MIC [17]: 0.03 µg/mL (≈ 0.0171 µM); MIC [19]: 0.06 µg/mL (≈ 0.0342 µM)
CN[C@H](CC(C)C)C(=O)N[C@H]1C(=O)N[C@@H](CC(N)=O)C(=O)N[C@H]2C(=O)N[C@H]3C(=O)N[C@H](C(=O)N[C@H](C(=O)O)c4cc(O)cc(O)c4-c4cc3ccc4O)[C@H](O)c3ccc(c(Cl)c3)Oc3cc2cc(c3O[C@@H]2O[C@H](CO)[C@@H](O)[C@H](O)[C@H]2O[C@H]2C[C@](C)(N)[C@H](O)[C@H](C)O2)Oc2ccc(cc2Cl)[C@H]1O [VANCOMYCIN] | 8 µg/mL | 2 µg/mL | 2 µg/mL (≈ 1.38 µM) | 4 µg/mL | 4 µg/mL | 2 µg/mL (≈ 1.38 µM) | 16 µg/mL | >256 µg/mL | 16 µg/mL (≈ 11 µM) | 2 µg/mL (≈ 1.38 µM) | 16 µg/mL | >256 µg/mL | 2 µg/mL (≈ 1.38 µM) | 16 µg/mL | >256 µg/mL | 2 µg/mL (≈ 1.38 µM) | >256 µg/mL | 2 µg/mL (≈ 1.38 µM) | MBIC [20]: 8 µg/mL; MBIC [21]: 4 µg/mL; MBEC [22]: >256 µg/mL
